Results taken from ChEMBL document CHEMBL1123413, “Synthesis and biological evaluation of 1-(1,2-benzisothiazol-3-yl)- and (1,2-benzisoxazol-3-yl)piperazine derivatives as potential antipsychotic agents” (J Med Chem, 1986).

Key:
[1] = Lethal dose after intraperitoneal administration in mouse; format: toxicity, organism-based; conditions: in vivo, ip, read-out: ALD50
Dopamine receptor = assay: Compound was tested for its effect on dopamine saturation analysis; format: protein assay
[2] = target: GABA-A receptor; anion channel; assay: Inhibition of [3H]muscimol binding to Gamma-aminobutyric acid (GABA-A) receptor; format: protein-complex assay, Rattus norvegicus
[3] = Binding affinity against glycine receptor was measured using radioligand ([3H]strychnine) binding assay
[4] = Binding affinity against histamine receptor was measured using radioligand ([3H]-pyrilamine) binding assay
Mus musculus [5] = species: Mus musculus; assay: Compound was tested for inhibition of norepinephrine lethality in mouse; format: functional
Summary of the method: (§1)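 Groups of 10 nonfasted male mice dosed orally with test compound (initial 100 mg/kg) or vehicle (distilled H2O or 0.5% methocel). Active compounds retested at lower doses, 10 mice/dose, for dose response. ED50 by Berkson's method.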

Mus musculus [6] = species: Mus musculus; assay: Compound was tested for inhibition of physostigmine lethality in mouse.; format: functional
Summary of the method: as §1, with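 “methocel). At 30 min, physostigmine given ip at 1.25 mg/kg, and lethality followed for up to 1 h.” for “methocel).”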

Mus musculus [7] = species: Mus musculus; assay: Compound was tested for inhibition of spontaneous motor activity in mouse.; format: functional
Rattus norvegicus [8] = species: Rattus norvegicus; assay: Compound was tested for inhibition of hexobarbatial potentiation in rat.; format: functional
Summary of the method: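 Hexobarbital sodium (40 mg/kg, ip) was given to nonfasted male rats 15, 30, 60 or 120 min after test drug, or 15 min after vehicle (distilled H2O or 0.5% methocel). Loss of righting reflex of 1-min duration was scored over about 10–15 min. Dose response at peak-effect time used 10 rats/dose; ED50 and fiducial limits by Berkson.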

Rattus norvegicus [9] = species: Rattus norvegicus; assay: Compound was tested for inhibition of spontaneous motor activity in rat.; format: functional
Rattus norvegicus [10] = species: Rattus norvegicus; assay: Compound was tested for inhibition of ethanol potentiation in rat.; format: functional
Summary of the method: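 Nonfasted male rats received test drug or vehicle (distilled H2O or 0.5% methocel). EtOH (10 mL of 20% solution/kg, ip) followed at 15, 30, 60 or 120 min post-drug; the vehicle group got it at 15 min. Rats were watched about 10–15 min for loss of righting reflex lasting 1 min. Dose response at peak time used 10/dose; ED50 by Berkson.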

[11] = target: T1, Adrenergic receptor alpha-1 (Rattus norvegicus, UniProt P15823+P23944+P43140)
T1 sequence (P15823 whole entry): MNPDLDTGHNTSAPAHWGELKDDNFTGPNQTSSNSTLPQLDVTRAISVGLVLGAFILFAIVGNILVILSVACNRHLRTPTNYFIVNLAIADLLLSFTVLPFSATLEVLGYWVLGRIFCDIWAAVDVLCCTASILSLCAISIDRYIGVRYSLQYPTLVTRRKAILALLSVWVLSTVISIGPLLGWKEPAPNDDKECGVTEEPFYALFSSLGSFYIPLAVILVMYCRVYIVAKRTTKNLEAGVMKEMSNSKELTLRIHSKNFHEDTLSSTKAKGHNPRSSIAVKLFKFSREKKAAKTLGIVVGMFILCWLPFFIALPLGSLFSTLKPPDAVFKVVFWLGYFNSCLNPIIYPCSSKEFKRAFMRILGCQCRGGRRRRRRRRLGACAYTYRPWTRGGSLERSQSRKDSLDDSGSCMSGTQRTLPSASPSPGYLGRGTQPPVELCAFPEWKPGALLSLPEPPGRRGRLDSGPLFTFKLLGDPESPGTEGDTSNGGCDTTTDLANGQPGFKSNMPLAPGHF
T1 sequence (P23944 whole entry): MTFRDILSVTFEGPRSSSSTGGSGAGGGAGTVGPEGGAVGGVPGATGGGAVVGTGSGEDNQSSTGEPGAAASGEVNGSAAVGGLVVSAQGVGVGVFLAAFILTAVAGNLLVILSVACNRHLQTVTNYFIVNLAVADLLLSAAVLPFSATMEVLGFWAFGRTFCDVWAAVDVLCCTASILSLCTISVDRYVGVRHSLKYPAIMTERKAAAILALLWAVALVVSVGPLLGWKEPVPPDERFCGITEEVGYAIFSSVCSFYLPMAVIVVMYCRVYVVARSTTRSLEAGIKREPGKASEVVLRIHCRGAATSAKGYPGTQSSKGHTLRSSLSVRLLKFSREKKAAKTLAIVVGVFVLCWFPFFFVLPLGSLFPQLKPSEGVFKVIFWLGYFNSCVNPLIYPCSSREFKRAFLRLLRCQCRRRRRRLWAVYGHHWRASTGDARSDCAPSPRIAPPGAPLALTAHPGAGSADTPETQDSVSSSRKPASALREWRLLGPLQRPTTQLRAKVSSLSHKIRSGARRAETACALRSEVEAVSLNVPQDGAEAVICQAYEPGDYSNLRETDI
T1 sequence (P43140 whole entry): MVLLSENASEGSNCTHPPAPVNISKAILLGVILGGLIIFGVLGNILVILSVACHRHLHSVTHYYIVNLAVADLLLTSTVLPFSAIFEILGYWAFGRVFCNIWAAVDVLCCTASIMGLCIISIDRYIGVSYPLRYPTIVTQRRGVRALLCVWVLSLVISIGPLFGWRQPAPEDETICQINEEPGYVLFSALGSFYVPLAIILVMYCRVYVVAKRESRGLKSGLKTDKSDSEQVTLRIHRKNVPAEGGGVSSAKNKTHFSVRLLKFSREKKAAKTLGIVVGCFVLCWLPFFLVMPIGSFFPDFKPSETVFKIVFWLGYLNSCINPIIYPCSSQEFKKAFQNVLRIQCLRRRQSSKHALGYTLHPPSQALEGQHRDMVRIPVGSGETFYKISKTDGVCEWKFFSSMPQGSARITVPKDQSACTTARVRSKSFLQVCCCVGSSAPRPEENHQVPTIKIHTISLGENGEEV

Q: Which results are given for Cl.O=C1CC2(CCCC2)CC(=O)N1CCCCN1CCN(c2nsc3ccccc23)CC1 [TIOSPIRONE HYDROCHLORIDE]?
A: LD50 [1]: 1530 mg/kg; Kd (Dopamine receptor): 0.3337 nM; IC50 [2]: > 1000 nM; IC50 [3]: > 1000 nM; IC50 [4]: 142 nM; ED50 (Mus musculus [5]): 12.5 mg/kg; ED50 (Mus musculus [6]): 294 mg/kg; ED50 (Mus musculus [7]): 17.3 mg/kg; ED50 (Rattus norvegicus [8]): 6.7 mg/kg; ED50 (Rattus norvegicus [9]): 8.4 mg/kg; ED50 (Rattus norvegicus [10]): 9.3 mg/kg; IC50 [11]: 47 nM
